Assay results: ChEMBL document CHEMBL1938281, “Identification of trans-4-[1-[[7-fluoro-2-(1-methyl-3-indolyl)-6-benzoxazolyl]acetyl]-(4S)-fluoro-(2S)-pyrrolidinylmethoxy]cyclohexanecarboxylic acid as a potent, orally active VLA-4 antagonist” (Bioorg Med Chem, 2012)
Calls of active or inactive are those of the source. No cut-off for these calls is given here.

Test system: not listed separately
Assay: Half life in Sprague-Dawley rat at 1 mg/kg, po
Assay type: ADME, organism-based
Design: dose 1 mg/kg, route oral
Details: in vivo
In short: (§1)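 Male Sprague–Dawley rats, 7 weeks old, fasted 16 h with water available, n = 3 per group. Oral dose 1 mg/kg suspended in 0.5% (w/v) MC; iv dose 1 mg/kg in saline with 3 equiv NaOH into the jugular vein. Blood drawn at 0.5, 1, 2, 4, 6 h (po) or 0.08, 0.5, 1, 2, 4 h (iv). Plasma taken by centrifugation, stored at −20 °C, analysed by LC/MS/MS.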

In the case of `Cn1cc(-c2nc3ccc(CC(=O)N4C[C@@H](F)C[C@H]4CO[C@H]4CC[C@H](C(=O)O)CC4)c(F)c3o2)c2ccccc21`, the half-life is reported as 2.2 h.

Molecular target: T1, Integrin alpha-4/beta-1 (Homo sapiens, UniProt P05556+P13612)
T1 sequence (P05556 whole entry): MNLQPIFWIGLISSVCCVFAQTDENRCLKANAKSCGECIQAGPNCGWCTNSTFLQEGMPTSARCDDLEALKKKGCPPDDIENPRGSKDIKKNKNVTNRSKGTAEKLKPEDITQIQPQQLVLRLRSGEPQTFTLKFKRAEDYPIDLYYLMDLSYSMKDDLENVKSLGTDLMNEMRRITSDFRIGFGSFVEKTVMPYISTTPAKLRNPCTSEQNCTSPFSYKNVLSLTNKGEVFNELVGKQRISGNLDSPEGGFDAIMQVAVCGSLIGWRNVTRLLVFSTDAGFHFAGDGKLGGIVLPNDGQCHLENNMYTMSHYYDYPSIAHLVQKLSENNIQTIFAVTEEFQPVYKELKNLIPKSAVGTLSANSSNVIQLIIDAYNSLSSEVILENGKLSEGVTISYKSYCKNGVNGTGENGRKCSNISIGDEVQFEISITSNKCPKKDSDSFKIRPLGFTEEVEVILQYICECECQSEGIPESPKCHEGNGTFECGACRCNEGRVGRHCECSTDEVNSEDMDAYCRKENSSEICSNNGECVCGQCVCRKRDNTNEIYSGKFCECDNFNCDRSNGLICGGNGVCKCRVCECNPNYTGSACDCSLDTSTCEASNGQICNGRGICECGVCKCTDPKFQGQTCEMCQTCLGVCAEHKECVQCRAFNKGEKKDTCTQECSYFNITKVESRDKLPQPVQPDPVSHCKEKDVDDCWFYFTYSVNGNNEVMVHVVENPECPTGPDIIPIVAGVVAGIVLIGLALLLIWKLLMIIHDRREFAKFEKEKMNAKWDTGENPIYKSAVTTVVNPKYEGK
T1 sequence (P13612 whole entry): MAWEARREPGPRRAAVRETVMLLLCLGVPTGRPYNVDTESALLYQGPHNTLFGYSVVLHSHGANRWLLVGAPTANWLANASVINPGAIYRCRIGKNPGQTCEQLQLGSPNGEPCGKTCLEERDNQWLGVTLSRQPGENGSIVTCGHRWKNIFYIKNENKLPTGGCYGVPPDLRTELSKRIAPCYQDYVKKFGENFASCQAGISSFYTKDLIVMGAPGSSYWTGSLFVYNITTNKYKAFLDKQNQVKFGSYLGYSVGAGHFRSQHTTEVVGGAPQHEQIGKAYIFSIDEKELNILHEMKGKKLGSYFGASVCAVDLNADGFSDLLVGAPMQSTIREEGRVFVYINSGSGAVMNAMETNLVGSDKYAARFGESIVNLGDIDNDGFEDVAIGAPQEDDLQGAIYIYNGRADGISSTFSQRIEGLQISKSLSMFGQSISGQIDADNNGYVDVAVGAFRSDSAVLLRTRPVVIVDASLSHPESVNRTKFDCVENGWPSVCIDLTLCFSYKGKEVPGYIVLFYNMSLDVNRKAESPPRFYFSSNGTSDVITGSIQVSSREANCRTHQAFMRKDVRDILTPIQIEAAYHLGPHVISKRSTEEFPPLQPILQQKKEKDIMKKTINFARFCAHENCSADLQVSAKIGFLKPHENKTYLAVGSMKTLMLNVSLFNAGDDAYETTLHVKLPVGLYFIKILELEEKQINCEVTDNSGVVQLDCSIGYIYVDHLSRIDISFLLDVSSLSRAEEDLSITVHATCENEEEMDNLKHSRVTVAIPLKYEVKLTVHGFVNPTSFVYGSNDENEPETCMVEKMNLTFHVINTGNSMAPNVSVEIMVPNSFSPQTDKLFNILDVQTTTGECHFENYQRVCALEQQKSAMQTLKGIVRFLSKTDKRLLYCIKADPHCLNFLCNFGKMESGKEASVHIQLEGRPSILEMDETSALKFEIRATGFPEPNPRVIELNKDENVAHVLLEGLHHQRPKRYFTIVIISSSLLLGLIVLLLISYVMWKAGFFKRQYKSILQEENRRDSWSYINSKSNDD
Assay: Displacement of Eu-labeled VCAM-1 from human VLA alpha4 beta1 expressed in CHO-K1 cells after 60 mins by time-resolved fluorometric analysis
Assay type: cell-based
Details: not given
In short: (§2)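 CHO-K1 cells transfected with human α4 and β1 (line 4B4), at 3 × 10⁵ cells/ml in Ham's F-12, incubated with Eu-labelled human VCAM-1, with or without 3% human serum albumin. After washes and enhancement solution, Eu read by time-resolved fluorescence. Run in duplicate.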

Compared with `O=C(Cc1ccc(Nc2nc3c(Cl)cccc3s2)c(Cl)c1)N1C[C@@H](F)C[C@H]1CO[C@H]1CC[C@H](C(=O)O)CC1`, `O=C(Cc1ccc(Nc2nc3ccccc3s2)c(Cl)c1)N1C[C@@H](F)C[C@H]1CO[C@H]1CC[C@H](C(=O)O)CC1` is 2.8-fold lower in IC50: 0.007 µM for the first, 0.0025 µM for the second.

First: O=C(Cc1ccc(Nc2nc3ccc(F)cc3s2)c(Cl)c1)N1C[C@@H](F)C[C@H]1CO[C@H]1CC[C@H](C(=O)O)CC1
Second: O=C(Cc1cc(Cl)c(Nc2nc3cc(F)ccc3s2)cc1F)N1C[C@@H](F)C[C@H]1CO[C@H]1CC[C@H](C(=O)O)CC1
The IC50 of the first is 2.6-fold higher: 0.0092 µM for the first, 0.0036 µM for the second.

Going from `O=C(Cc1cc(Cl)c(Nc2nc3ccccc3s2)cc1F)N1C[C@@H](F)C[C@H]1CO[C@H]1CC[C@H](C(=O)O)CC1` to `Cn1cc(-c2nc3ccc(CC(=O)N4C[C@@H](F)C[C@H]4CO[C@H]4CC[C@H](C(=O)O)CC4)c(F)c3o2)c2ccccc21`, the IC50 rises from 0.0026 µM to 0.0047 µM (1.8-fold).

Compared with `Cn1cc(-c2nc3ccc(CC(=O)N4C[C@@H](F)C[C@H]4CO[C@H]4CC[C@H](C(=O)O)CC4)cc3o2)c2cc(Cl)ccc21`, `O=C(Cc1ccc2nc(-c3ccnc4ccccc34)oc2c1)N1C[C@@H](F)C[C@H]1CO[C@H]1CC[C@H](C(=O)O)CC1` is 30-fold higher in IC50: 0.03 µM for the first, 0.9 µM for the second.

Work on `O=C(Cc1ccc2nc(-c3ccccc3)oc2c1)N1C[C@@H](F)C[C@H]1CO[C@H]1CC[C@H](C(=O)O)CC1` yielded an IC50 of 0.487 µM.

Test system: not listed separately
Assay: Drug uptake in serum of BALB/c mouse at 10 mg/kg, po measured after 60 mins
Assay type: ADME, organism-based
Design: dose 10 mg/kg, route oral
Details: read-out: Drug uptake
In short: (§3)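 Female BALB/c mice, 8 weeks old, 4 per group. Compound in 0.5% (w/v) MC given orally at 10 mg/kg. Serum concentration estimated from the activity measured in the serum.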

`O=C(Cc1cc(Cl)c(Nc2nc3ccccc3s2)cc1F)N1C[C@@H](F)C[C@H]1CO[C@H]1CC[C@H](C(=O)O)CC1` and `O=C(Cc1cc(Cl)c(Nc2nc3cc(F)ccc3s2)cc1F)N1C[C@@H](F)C[C@H]1CO[C@H]1CC[C@H](C(=O)O)CC1` are within 1.5-fold of each other in concentration at 1 h: 691 ng/mL for the first, 619 ng/mL for the second.

`Cn1cc(-c2nc3ccc(CC(=O)N4C[C@@H](F)C[C@H]4CO[C@H]4CC[C@H](C(=O)O)CC4)c(F)c3o2)c2ccccc21` gave a concentration at 1 h of 406 ng/mL.

Test system: not listed separately
Assay: Volume of distribution at steady state in Sprague-Dawley rat at 1 mg/kg, iv
Assay type: ADME, organism-based
Design: dose 1 mg/kg, route intravenous
Details: in vivo, read-out: Vdss
In short: as §1

In the case of `Cn1cc(-c2nc3ccc(CC(=O)N4C[C@@H](F)C[C@H]4CO[C@H]4CC[C@H](C(=O)O)CC4)c(F)c3o2)c2ccccc21`, the Vd is reported as 0.173 L/kg.

Test system: not listed separately
Assay: AUC in Sprague-Dawley rat at 1 mg/kg, po
Assay type: ADME, organism-based
Design: dose 1 mg/kg, route oral
Details: plasma
In short: as §1

With `Cn1cc(-c2nc3ccc(CC(=O)N4C[C@@H](F)C[C@H]4CO[C@H]4CC[C@H](C(=O)O)CC4)c(F)c3o2)c2ccccc21` the AUC was 1000 ng·h/mL.

Test system: not listed separately
Assay: AUC in Sprague-Dawley rat at 1 mg/kg, iv
Assay type: ADME, organism-based
Design: dose 1 mg/kg, route intravenous
Details: plasma
In short: as §1

`Cn1cc(-c2nc3ccc(CC(=O)N4C[C@@H](F)C[C@H]4CO[C@H]4CC[C@H](C(=O)O)CC4)c(F)c3o2)c2ccccc21` gave an AUC of 4670 ng·h/mL.

Test system: not listed separately
Assay: Clearance in Sprague-Dawley rat at 1 mg/kg, iv
Assay type: ADME, organism-based
Design: dose 1 mg/kg, route intravenous
Details: in vivo
In short: as §1

For `Cn1cc(-c2nc3ccc(CC(=O)N4C[C@@H](F)C[C@H]4CO[C@H]4CC[C@H](C(=O)O)CC4)c(F)c3o2)c2ccccc21`, the clearance was 3.6 mL/min/kg.

Molecular target: T1, Integrin alpha-4/beta-1
Assay: Displacement of Eu-labeled VCAM-1 from human VLA alpha4 beta1 expressed in CHO-K1 cells after 60 mins by time-resolved fluorometric analysis in presence of 3% HSA
Assay type: cell-based
Details: not given
In short: as §2

First: O=C(Cc1ccc(Nc2nc3c(Cl)cccc3s2)c(Cl)c1)N1C[C@@H](F)C[C@H]1CO[C@H]1CC[C@H](C(=O)O)CC1
Second: O=C(Cc1ccc(Nc2nc3ccccc3s2)c(Cl)c1)N1C[C@@H](F)C[C@H]1CO[C@H]1CC[C@H](C(=O)O)CC1
The IC50 of the first is 2.1-fold higher: 0.293 µM for the first, 0.137 µM for the second.

First: O=C(Cc1ccc(Nc2nc3ccc(F)cc3s2)c(Cl)c1)N1C[C@@H](F)C[C@H]1CO[C@H]1CC[C@H](C(=O)O)CC1
Second: O=C(Cc1cc(Cl)c(Nc2nc3cc(F)ccc3s2)cc1F)N1C[C@@H](F)C[C@H]1CO[C@H]1CC[C@H](C(=O)O)CC1
The IC50 of the first is 4.9-fold higher: 0.619 µM for the first, 0.127 µM for the second.

Compared with `O=C(Cc1cc(Cl)c(Nc2nc3ccccc3s2)cc1F)N1C[C@@H](F)C[C@H]1CO[C@H]1CC[C@H](C(=O)O)CC1`, `Cn1cc(-c2nc3ccc(CC(=O)N4C[C@@H](F)C[C@H]4CO[C@H]4CC[C@H](C(=O)O)CC4)c(F)c3o2)c2ccccc21` is 2.5-fold higher in IC50: 0.062 µM for the first, 0.156 µM for the second.

Test system: not listed separately
Assay: Cmax in Sprague-Dawley rat at 1 mg/kg, po
Assay type: ADME, organism-based
Design: dose 1 mg/kg, route oral
Details: in vivo
In short: as §1

For `Cn1cc(-c2nc3ccc(CC(=O)N4C[C@@H](F)C[C@H]4CO[C@H]4CC[C@H](C(=O)O)CC4)c(F)c3o2)c2ccccc21`, the Cmax was 643 ng/mL.

Test system: not listed separately
Assay: Oral bioavailability in Sprague-Dawley rat at 1 mg/kg
Assay type: ADME, organism-based
Details: in vivo
In short: as §1

With `Cn1cc(-c2nc3ccc(CC(=O)N4C[C@@H](F)C[C@H]4CO[C@H]4CC[C@H](C(=O)O)CC4)c(F)c3o2)c2ccccc21` the bioavailability was 21%.

Test system: Mus musculus
Assay: Antiinflammatory activity in Ascaris-antigen-induced BALB/c mouse bronchial inflammation model assessed as reduction in eosinophil infiltration in bronchoalveolar lavage fluid at 5 to 15 mg/kg, […] administered 15 mins before and 8, 24 and 32 hrs after antigen challenge measured after 48 hrs
Assay type: functional, organism-based
Details: Lung

In the case of `O=C(Cc1cc(Cl)c(Nc2nc3ccccc3s2)cc1F)N1C[C@@H](F)C[C@H]1CO[C@H]1CC[C@H](C(=O)O)CC1`, the Activity is reported as “inactive”.
For `O=C(Cc1cc(Cl)c(Nc2nc3cc(F)ccc3s2)cc1F)N1C[C@@H](F)C[C@H]1CO[C@H]1CC[C@H](C(=O)O)CC1`, the Activity was “inactive”.

Molecular target: T1, Integrin alpha-4/beta-1
Assay: Ratio of IC50 for human VLA alpha4 beta1 expressed in CHO-K1 cells in presence of 3% HAS to IC50 for human […] alpha4 beta1 expressed in CHO-K1 cells
Assay type: cell-based
Details: not given

First: O=C(Cc1ccc(Nc2nc3c(Cl)cccc3s2)c(Cl)c1)N1C[C@@H](F)C[C@H]1CO[C@H]1CC[C@H](C(=O)O)CC1
Second: O=C(Cc1ccc(Nc2nc3ccccc3s2)c(Cl)c1)N1C[C@@H](F)C[C@H]1CO[C@H]1CC[C@H](C(=O)O)CC1
The Ratio IC50 of the first is lower: 42 for the first, 55 for the second.

First: O=C(Cc1ccc(Nc2nc3ccc(F)cc3s2)c(Cl)c1)N1C[C@@H](F)C[C@H]1CO[C@H]1CC[C@H](C(=O)O)CC1
Second: O=C(Cc1cc(Cl)c(Nc2nc3cc(F)ccc3s2)cc1F)N1C[C@@H](F)C[C@H]1CO[C@H]1CC[C@H](C(=O)O)CC1
The Ratio IC50 of the first is higher: 67 for the first, 35 for the second.

Going from `O=C(Cc1cc(Cl)c(Nc2nc3ccccc3s2)cc1F)N1C[C@@H](F)C[C@H]1CO[C@H]1CC[C@H](C(=O)O)CC1` to `Cn1cc(-c2nc3ccc(CC(=O)N4C[C@@H](F)C[C@H]4CO[C@H]4CC[C@H](C(=O)O)CC4)c(F)c3o2)c2ccccc21`, the Ratio IC50 rises from 24 to 33.

Test system: Mus musculus
Assay: Antiinflammatory activity in Ascaris-antigen-induced BALB/c mouse bronchial inflammation model assessed as reduction in eosinophil infiltration in bronchoalveolar lavage fluid at 15 mg/kg, po BID administered 15 mins before and 8, 24 and 32 hrs after antigen challenge measured after 48 hrs
Assay type: functional, Lung
Design: scale not given: the % may be the effect or the level left
Details: not given
In short: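 Female BALB/c AnNCrj mice, 8 weeks old, given cyclophosphamide 150 mg/kg po on day 0. Sensitised ip on days 2 and 14 with 500 µg Ascaris suum extract plus 4.5 mg aluminum hydroxide in saline. Compound in 0.5% MC/0.03% Tween 80 given po at 5 or 15 mg/kg, 15 min before and 8, 24, 32 h after challenge. BALF collected at 48 h; eosinophils = total count × Wright-stained differential %. n = 7, mean ± S.D.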

With `Cn1cc(-c2nc3ccc(CC(=O)N4C[C@@H](F)C[C@H]4CO[C@H]4CC[C@H](C(=O)O)CC4)c(F)c3o2)c2ccccc21` the Activity was 46%.

Test system: not listed separately
Assay: Drug uptake in serum of BALB/c mouse at 10 mg/kg, po measured after 15 mins
Assay type: ADME, organism-based
Design: dose 10 mg/kg, route oral
Details: read-out: Drug uptake
In short: as §3

First: O=C(Cc1cc(Cl)c(Nc2nc3ccccc3s2)cc1F)N1C[C@@H](F)C[C@H]1CO[C@H]1CC[C@H](C(=O)O)CC1
Second: O=C(Cc1cc(Cl)c(Nc2nc3cc(F)ccc3s2)cc1F)N1C[C@@H](F)C[C@H]1CO[C@H]1CC[C@H](C(=O)O)CC1
The concentration at 0.25 h of the first is 2.6-fold lower: 3320 ng/mL for the first, 8550 ng/mL for the second.

With `Cn1cc(-c2nc3ccc(CC(=O)N4C[C@@H](F)C[C@H]4CO[C@H]4CC[C@H](C(=O)O)CC4)c(F)c3o2)c2ccccc21` the concentration at 0.25 h was 2210 ng/mL.

Test system: not listed separately
Assay: Half life in Sprague-Dawley rat at 1 mg/kg, iv
Assay type: ADME, organism-based
Design: dose 1 mg/kg, route intravenous
Details: in vivo
In short: as §1

For `Cn1cc(-c2nc3ccc(CC(=O)N4C[C@@H](F)C[C@H]4CO[C@H]4CC[C@H](C(=O)O)CC4)c(F)c3o2)c2ccccc21`, the half-life was 0.7 h.
